Reference: ChEMBL document CHEMBL4261600 (Eur J Med Chem, 2018)

Experiments:
[1] = target: Ribosomal protein S6 kinase beta-1 (Homo sapiens) (UniProt P23443); test: Binding affinity to wild-type human partial length S6K1 (M1 to S421 residues) expressed in mammalian expression system assessed as remaining unbound target protein level at 1000 nM by Kinomescan method relative to control
[2] = target: Interferon-induced, double-stranded RNA-activated protein kinase (Homo sapiens) (UniProt P19525); test: Binding affinity to wild-type human partial length PRKR (F247 to C551 residues) expressed in bacterial expression system assessed as remaining unbound target protein level at 1000 nM by Kinomescan method relative to control
[3] = target: Ribosomal protein S6 kinase alpha-5 (Homo sapiens) (UniProt O75582); test: Binding affinity to wild-type human partial length N-terminal RPS6KA5 kinase domain 1 expressed in bacterial expression system assessed as remaining unbound target protein level at 1000 nM by Kinomescan method relative to control
[4] = target: Serine/threonine-protein kinase 36 (Homo sapiens) (UniProt Q9NRP7); test: Binding affinity to wild-type human partial length STK36 (M1 to T271 residues) expressed in bacterial expression system assessed as remaining unbound target protein level at 1000 nM by Kinomescan method relative to control
[5] = target: Vascular endothelial growth factor receptor 3 (Homo sapiens) (UniProt P35916); test: Binding affinity to wild-type human partial length FLT4 (E821 to E1196 residues) expressed in bacterial expression system assessed as remaining unbound target protein level at 1000 nM by Kinomescan method relative to control
[6] = target: Tyrosine-protein kinase Yes (Homo sapiens) (UniProt P07947); test: Binding affinity to wild-type human partial length YES (T257 to L543 residues) expressed in bacterial expression system assessed as remaining unbound target protein level at 1000 nM by Kinomescan method relative to control
[7] = target: RAC-beta serine/threonine-protein kinase (Homo sapiens) (UniProt P31751); test: Binding affinity to wild-type human partial length AKT2 expressed in bacterial expression system assessed as remaining unbound target protein level at 1000 nM by Kinomescan method relative to control
Summary of the method: (§1)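 Profiled in a KINOMEscan binding panel with the inhibitor at a single concentration of 1 μM. Binding to each kinase was read out as percent of control, relative to a DMSO control. Strong binders were defined as those with a percent control value below 1.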

[8] = target: Casein kinase I isoform gamma-2 (Homo sapiens) (UniProt P78368); test: Binding affinity to wild-type human full length CSNK1G2 (M1 to K415 residues) expressed in bacterial expression system assessed as remaining unbound target protein level at 1000 nM by Kinomescan method relative to control
Summary of the method: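 KINOMEscan competitive binding profile at 1 μM inhibitor. Remaining target binding reported as percent of DMSO control.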

[9] = target: Tyrosine-protein kinase ABL1 (Homo sapiens) (UniProt P00519); test: Binding affinity to wild-type human phosphorylated ABL1 (S229 to K512 residues) expressed in mammalian expression system assessed as remaining unbound target protein level at 1000 nM by Kinomescan method relative to control
[10] = target: Serine/threonine-protein kinase PAK 5 (Homo sapiens) (UniProt Q9P286); test: Binding affinity to wild-type human partial length PAK7 (Y400 to H719 residues) expressed in bacterial expression system assessed as remaining unbound target protein level at 1000 nM by Kinomescan method relative to control
[11] = test system: Mast/stem cell growth factor receptor Kit (Homo sapiens), P10721 [D816V]; test: Binding affinity to human partial length KIT D816V mutant (I571 to D952 residues) expressed in bacterial expression system assessed as remaining unbound target protein level at 1000 nM by Kinomescan method relative to control
Summary of the method: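 KINOMEscan competition-binding profiling across the panel of 468 kinases and mutants, with inhibitor tested at 1 μM. Binding is expressed as percent of control, with DMSO as the reference control.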

[12] = target: Serine/threonine-protein kinase pim-3 (Homo sapiens) (UniProt Q86V86); test: Binding affinity to wild-type human partial length PIM3 (G16 to A317 residues) expressed in bacterial expression system assessed as remaining unbound target protein level at 1000 nM by Kinomescan method relative to control
[13] = target: Serine/threonine-protein kinase Chk1 (Homo sapiens) (UniProt O14757); test: Binding affinity to wild-type human partial length CHEK1 (M1 to G289 residues) expressed in bacterial expression system assessed as remaining unbound target protein level at 1000 nM by Kinomescan method relative to control
Summary of the method: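 KINOMEscan competition binding profile across a panel of 468 kinases and mutants, with the inhibitor tested at a single concentration of 1 μM. Binding is reported as percent of control, meaning signal relative to a DMSO control.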

CDK8/Cyclin C = CDK8/Cyclin C (Homo sapiens, UniProt P49336); test: Inhibition of recombinant full length His-tagged human CDK8/CyclinC expressed in baculovirus expression system
[14] = target: Rhodopsin kinase GRK7 (Homo sapiens) (UniProt Q8WTQ7); test: Binding affinity to wild-type human full length GRK7 (M1 to L553 residues) expressed in mammalian expression system assessed as remaining unbound target protein level at 1000 nM by Kinomescan method relative to control
Summary of the method: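 Single-point competition binding screen across a panel of 468 kinases and mutants, with the inhibitor at 1 μM. Binding is read out as percent of a DMSO control, and targets below 1 percent control were classed as strong binders.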

[15] = target: Serine/threonine-protein kinase D2 (Homo sapiens) (UniProt Q9BZL6); test: Binding affinity to wild-type human partial length PRKD2 (A519 to E838 residues) expressed in bacterial expression system assessed as remaining unbound target protein level at 1000 nM by Kinomescan method relative to control
[16] = target: Mitogen-activated protein kinase 15 (Homo sapiens) (UniProt Q8TD08); test: Binding affinity to wild-type human partial length ERK8 (M1 to P437 residues) expressed in bacterial expression system assessed as remaining unbound target protein level at 1000 nM by Kinomescan method relative to control
Summary of the method: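 KINOMEscan binding panel of 468 kinases/mutants. Inhibitor was tested at a single concentration of 1 μM. Binding is reported as percent of control, defined relative to a DMSO control.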

[17] = target: Non-receptor tyrosine-protein kinase TYK2 (Homo sapiens) (UniProt P29597); test: Binding affinity to wild-type human partial length TYK2 JH1 catalytic domain (V877 to C1187 residues) expressed in mammalian expression system assessed as remaining unbound target protein level at 1000 nM by Kinomescan method relative to control
[18] = target: Phosphatidylinositol 4,5-bisphosphate 3-kinase catalytic subunit beta isoform (Homo sapiens) (UniProt P42338); test: Binding affinity to wild-type human partial length PIK3CB (P118 to S1070 residues) expressed in mammalian expression system assessed as remaining unbound target protein level at 1000 nM by Kinomescan method relative to control
[19] = target: RAC-alpha serine/threonine-protein kinase (Homo sapiens) (UniProt P31749); test: Binding affinity to wild-type human partial length AKT1 expressed in bacterial expression system assessed as remaining unbound target protein level at 1000 nM by Kinomescan method relative to control; summary of the method: as §1
Chain of RAC-alpha serine/threonine-protein kinase (Homo sapiens) (P31749 whole entry): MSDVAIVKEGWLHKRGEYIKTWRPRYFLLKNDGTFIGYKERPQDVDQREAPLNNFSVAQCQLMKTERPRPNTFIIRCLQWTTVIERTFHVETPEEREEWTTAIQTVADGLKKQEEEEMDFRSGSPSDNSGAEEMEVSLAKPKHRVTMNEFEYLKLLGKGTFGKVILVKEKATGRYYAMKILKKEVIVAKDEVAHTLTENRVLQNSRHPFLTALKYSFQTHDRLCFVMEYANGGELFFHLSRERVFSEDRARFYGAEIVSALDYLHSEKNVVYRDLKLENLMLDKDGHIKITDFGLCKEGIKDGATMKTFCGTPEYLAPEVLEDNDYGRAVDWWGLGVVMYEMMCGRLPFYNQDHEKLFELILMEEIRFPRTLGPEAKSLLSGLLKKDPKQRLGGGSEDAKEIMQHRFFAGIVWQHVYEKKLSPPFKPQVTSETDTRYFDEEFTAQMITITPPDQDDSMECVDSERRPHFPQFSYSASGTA

Chain of Ribosomal protein S6 kinase beta-1 (Homo sapiens) (P23443 whole entry, looked up, the tested form may be a part): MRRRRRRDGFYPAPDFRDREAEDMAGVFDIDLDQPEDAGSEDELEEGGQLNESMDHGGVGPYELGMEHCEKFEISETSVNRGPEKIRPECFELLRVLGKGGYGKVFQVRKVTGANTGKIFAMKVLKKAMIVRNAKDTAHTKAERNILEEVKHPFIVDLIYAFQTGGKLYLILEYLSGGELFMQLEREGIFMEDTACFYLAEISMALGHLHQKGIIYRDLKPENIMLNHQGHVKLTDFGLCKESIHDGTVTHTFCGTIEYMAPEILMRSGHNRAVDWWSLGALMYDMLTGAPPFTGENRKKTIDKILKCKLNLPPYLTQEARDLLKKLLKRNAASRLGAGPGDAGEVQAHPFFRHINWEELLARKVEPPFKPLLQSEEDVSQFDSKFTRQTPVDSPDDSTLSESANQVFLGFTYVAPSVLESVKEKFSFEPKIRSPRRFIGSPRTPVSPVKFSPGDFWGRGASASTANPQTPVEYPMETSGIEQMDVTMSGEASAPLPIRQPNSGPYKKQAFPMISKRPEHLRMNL
Chain of Serine/threonine-protein kinase D2 (Homo sapiens) (Q9BZL6 whole entry, the tested form may be a part): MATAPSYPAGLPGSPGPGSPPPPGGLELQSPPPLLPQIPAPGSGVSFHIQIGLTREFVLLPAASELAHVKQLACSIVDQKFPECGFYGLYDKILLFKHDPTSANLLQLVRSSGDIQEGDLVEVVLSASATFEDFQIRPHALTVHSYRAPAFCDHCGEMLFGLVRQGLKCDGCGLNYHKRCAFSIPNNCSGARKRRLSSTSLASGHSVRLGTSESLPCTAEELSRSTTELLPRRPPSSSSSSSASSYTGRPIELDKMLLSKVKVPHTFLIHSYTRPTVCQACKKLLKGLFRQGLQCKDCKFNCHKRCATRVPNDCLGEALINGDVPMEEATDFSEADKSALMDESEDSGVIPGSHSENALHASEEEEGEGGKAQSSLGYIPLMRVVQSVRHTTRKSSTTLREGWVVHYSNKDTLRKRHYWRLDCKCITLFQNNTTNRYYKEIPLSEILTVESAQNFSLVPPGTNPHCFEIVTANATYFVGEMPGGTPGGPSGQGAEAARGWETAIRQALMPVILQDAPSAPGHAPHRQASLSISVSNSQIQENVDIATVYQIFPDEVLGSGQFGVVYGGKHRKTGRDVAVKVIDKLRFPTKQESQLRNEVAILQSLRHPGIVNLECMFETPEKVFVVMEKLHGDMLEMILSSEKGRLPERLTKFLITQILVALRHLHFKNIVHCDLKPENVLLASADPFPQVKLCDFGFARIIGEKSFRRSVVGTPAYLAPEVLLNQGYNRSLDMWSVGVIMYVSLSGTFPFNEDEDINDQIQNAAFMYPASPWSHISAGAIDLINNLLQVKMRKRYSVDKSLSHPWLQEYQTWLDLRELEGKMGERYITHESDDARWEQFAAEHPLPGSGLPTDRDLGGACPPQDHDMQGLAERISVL
Chain of CDK8/Cyclin C (P49336 whole entry, the tested form may be a part): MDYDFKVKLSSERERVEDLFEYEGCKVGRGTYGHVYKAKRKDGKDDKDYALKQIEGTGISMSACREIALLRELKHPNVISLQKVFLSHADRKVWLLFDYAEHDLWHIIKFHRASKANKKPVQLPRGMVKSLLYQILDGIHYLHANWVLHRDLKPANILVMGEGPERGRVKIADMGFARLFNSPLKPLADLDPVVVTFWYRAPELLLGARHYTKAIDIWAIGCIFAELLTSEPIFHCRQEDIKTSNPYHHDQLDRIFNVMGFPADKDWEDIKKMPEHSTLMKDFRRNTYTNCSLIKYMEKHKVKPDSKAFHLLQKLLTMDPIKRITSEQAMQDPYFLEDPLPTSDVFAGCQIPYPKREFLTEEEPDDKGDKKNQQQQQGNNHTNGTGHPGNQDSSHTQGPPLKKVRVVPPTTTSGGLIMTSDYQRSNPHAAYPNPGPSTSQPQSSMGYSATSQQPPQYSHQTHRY
Chain of CDK8/Cyclin C (P24863 whole entry, further chain, the tested form may be a part): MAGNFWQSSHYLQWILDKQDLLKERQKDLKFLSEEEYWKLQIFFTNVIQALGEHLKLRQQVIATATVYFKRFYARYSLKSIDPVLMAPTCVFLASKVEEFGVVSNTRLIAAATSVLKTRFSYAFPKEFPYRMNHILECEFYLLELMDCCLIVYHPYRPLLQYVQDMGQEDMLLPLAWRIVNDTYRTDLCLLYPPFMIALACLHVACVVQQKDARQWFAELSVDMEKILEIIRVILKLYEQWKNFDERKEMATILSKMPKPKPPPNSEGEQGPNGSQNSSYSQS
Chain of Mast/stem cell growth factor receptor Kit (Homo sapiens), P10721 [D816V] (P10721 whole entry D816V, the tested form may be a part): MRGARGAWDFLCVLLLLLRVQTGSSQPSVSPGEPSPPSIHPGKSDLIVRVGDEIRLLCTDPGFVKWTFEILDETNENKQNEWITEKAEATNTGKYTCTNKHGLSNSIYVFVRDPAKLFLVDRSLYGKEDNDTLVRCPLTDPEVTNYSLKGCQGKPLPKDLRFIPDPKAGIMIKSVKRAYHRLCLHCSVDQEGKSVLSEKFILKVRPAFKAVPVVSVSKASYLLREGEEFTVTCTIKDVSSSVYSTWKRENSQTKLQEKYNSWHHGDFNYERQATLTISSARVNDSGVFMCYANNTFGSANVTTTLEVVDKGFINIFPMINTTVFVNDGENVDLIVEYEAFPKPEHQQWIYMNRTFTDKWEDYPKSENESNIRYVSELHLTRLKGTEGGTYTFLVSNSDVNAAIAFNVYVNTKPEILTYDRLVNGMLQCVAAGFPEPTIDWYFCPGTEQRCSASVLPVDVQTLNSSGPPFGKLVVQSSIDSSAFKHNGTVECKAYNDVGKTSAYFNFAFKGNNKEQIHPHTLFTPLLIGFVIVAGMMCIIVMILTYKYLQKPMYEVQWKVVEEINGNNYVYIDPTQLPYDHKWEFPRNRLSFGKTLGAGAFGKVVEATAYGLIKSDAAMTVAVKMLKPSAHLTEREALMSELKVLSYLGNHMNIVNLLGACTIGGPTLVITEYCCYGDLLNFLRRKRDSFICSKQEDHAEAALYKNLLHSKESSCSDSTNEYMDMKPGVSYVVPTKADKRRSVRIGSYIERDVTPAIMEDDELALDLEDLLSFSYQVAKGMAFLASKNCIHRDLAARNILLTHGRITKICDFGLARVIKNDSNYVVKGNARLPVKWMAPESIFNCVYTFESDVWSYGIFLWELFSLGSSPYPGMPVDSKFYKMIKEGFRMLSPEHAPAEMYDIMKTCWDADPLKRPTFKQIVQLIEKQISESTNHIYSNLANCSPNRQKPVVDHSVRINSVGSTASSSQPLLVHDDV
Chain of Interferon-induced, double-stranded RNA-activated protein kinase (Homo sapiens) (P19525 whole entry, the tested form may be a part): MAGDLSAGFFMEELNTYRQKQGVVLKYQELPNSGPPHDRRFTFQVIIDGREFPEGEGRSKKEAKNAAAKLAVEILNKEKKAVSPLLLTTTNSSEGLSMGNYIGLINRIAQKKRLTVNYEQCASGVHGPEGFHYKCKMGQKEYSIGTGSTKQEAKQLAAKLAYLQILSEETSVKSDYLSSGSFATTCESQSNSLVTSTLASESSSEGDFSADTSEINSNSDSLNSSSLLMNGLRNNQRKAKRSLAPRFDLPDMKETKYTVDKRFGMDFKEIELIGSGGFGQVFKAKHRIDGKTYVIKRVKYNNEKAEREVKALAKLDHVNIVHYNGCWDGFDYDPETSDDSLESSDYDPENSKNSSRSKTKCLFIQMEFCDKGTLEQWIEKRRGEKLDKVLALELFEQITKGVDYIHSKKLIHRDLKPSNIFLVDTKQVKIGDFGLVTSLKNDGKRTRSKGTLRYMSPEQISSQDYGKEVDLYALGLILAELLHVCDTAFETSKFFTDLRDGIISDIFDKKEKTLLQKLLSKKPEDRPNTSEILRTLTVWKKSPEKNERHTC
Chain of Serine/threonine-protein kinase Chk1 (Homo sapiens) (O14757 whole entry, the tested form may be a part): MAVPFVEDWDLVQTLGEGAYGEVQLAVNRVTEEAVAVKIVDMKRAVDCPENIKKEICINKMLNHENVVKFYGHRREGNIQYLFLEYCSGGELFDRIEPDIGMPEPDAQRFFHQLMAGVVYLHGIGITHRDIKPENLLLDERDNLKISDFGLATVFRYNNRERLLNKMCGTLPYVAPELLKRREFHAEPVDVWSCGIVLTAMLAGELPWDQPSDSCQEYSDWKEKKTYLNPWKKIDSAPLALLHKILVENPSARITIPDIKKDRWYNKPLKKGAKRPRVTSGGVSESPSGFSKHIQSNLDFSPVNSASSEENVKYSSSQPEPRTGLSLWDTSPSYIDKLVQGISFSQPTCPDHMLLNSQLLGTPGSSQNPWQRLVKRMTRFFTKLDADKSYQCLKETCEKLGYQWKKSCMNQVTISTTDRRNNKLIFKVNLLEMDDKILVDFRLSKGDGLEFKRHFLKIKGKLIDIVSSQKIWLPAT

Compound `COCCN[C@H]1CC[C@H](Nc2cc(-c3csc(NCC4(C#N)CCOCC4)n3)c(Cl)cn2)CC1` has an Activity [1] of 95%, an Activity [2] of 98% and an Activity [3] of 100%. The Activity [4] was 83%, the Activity [5] was 88% and the Activity [6] was 97%. It also gave an Activity [7] of 88%, an Activity [8] of 73% and an Activity [9] of 91%. It also gave an Activity [10] of 98%, an Activity [11] of 87% and an Activity [12] of 65%. For the same compound, the Activity [13] was 91%, the IC50 (CDK8/Cyclin C) was > 10 µM and the Activity [14] was 100%. The Activity [15] was 70%, the Activity [16] was 86% and the Activity [17] was 90%. The Activity [18] was 100% and the Activity [19] was 92%.
